{"data": "Experimental data pooled from the literature", "target": "Serine/threonine-protein kinase MARK1 (MARK1, Homo sapiens, UniProt Q9P0L2)", "observed": "enzyme activity", "mode": "inhibitor", "note": "Compare with care: the assays were run in different laboratories."}
{"SMILES": "CC(C)(C)c1nc2c(s1)c1nc(N)ncc1c1ccc(NS(=O)(=O)c3c(F)cccc3F)c(F)c12", "method": "radiometric", "tested at": "1 µM", "remaining activity [%]": 90}
{"SMILES": "COc1cc(Cl)c(C(=O)N[C@@H](CN[C@H]2CC[C@@H](N)CC2)Cc2ccc(C#N)cc2)cc1-c1ccc(CN[C@H](C)c2ccc(C)cc2)o1", "tested at": "1 µM", "remaining activity [%]": 148}
{"SMILES": "NS(=O)(=O)c1ccc(CNc2nc(Nc3cccc(CN4CCOCC4)c3)ncc2C2CC2)cc1", "method": "radiometric", "tested at": "1 µM", "remaining activity [%]": 100}
{"SMILES": "COc1cc(Nc2cnc(C#N)c(O[C@H](C)CN(C)C)n2)ncc1-c1cnn(C)c1", "method": "radiometric", "tested at": "10 µM", "remaining activity [%]": 80}
{"SMILES": "c1cc(CN2CCOCC2)cc(Nc2ncc(C3CC3)c(NCCc3c[nH]cn3)n2)c1", "method": "radiometric", "tested at": "1 µM", "remaining activity [%]": 1}
{"SMILES": "O=C(Nc1cnn(-c2csc(C(=O)NC3COC3)c2)c1)Nc1ccccc1Cl", "tested at": "5 µM", "remaining activity [%]": 96.3}
{"SMILES": "CCCOc1ccc(OC)c(F)c1C(=O)c1ccc(C(=O)N[C@@H]2CNC[C@H]2NC(=O)c2ccc3[nH]ncc3c2)cc1", "tested at": "10 µM", "remaining activity [%]": 21}
{"SMILES": "Cc1ccc(C(=O)Nc2ccc(CN3CCN(C)CC3)c(C(F)(F)F)c2)cc1C#Cc1cnc2cccnn12", "tested at": "23.5 nM", "remaining activity [%]": 100}
{"SMILES": "Oc1cccc(-c2nc(N3CCOCC3)c3oc4ncccc4c3n2)c1", "tested at": "10 µM", "remaining activity [%]": 91}
{"SMILES": "O=C(NCCCNc1nc(Nc2cccc(NC(=O)N3CCCC3)c2)ncc1Br)C1CCC1", "method": "radiometric", "tested at": "1 µM", "remaining activity [%]": -6}
{"SMILES": "CC(C)(O)[C@H]1CC[C@H](Nc2ccc3ncc(-c4cccc(C(F)(F)F)c4)n3n2)CC1", "tested at": "1 µM", "remaining activity [%]": 102}
{"SMILES": "NS(=O)(=O)c1ccc(CNc2nc(Nc3cccc(CN4CCOCC4)c3)ncc2Br)cc1", "method": "radiometric", "tested at": "1 µM", "remaining activity [%]": 66}
{"SMILES": "O=C(Nc1cnn(-c2csc(C(=O)NC3COC3)c2)c1)Nc1c(F)cccc1Cl", "tested at": "5 µM", "remaining activity [%]": 108}
{"SMILES": "CC(C)(C)c1nc(-c2cccc(NS(=O)(=O)c3c(F)cccc3F)c2F)c(-c2ccnc(N)n2)s1", "method": "radiometric", "tested at": "1 µM", "remaining activity [%]": 90}
{"SMILES": "Cc1cnc(NC2CCOCC2)nc1-n1cnc(C(=O)NC(CN)c2cc(F)cc(Cl)c2)c1 (stereo not shown)", "method": "radiometric", "tested at": "1 µM", "remaining activity [%]": 43}
{"SMILES": "Cc1nn(CC(F)(F)F)cc1Nc1nccc(NCCc2cnc[nH]2)n1", "method": "radiometric", "tested at": "1 µM", "remaining activity [%]": 109}
{"SMILES": "Cn1c(=O)n(-c2ccc(C(C)(C)C#N)cc2)c2c3cc(-c4cnc5ccccc5c4)ccc3ncc21", "tested at": "10 µM", "remaining activity [%]": 97}
{"SMILES": "NS(=O)(=O)c1ccc(CNc2ccnc(Nc3cccc(NC(=O)N4CCCC4)c3)n2)cc1", "method": "radiometric", "tested at": "1 µM", "remaining activity [%]": 104}
{"SMILES": "CCN(CC)c1ccc(C2=NNC(=O)CC2C)cc1[N+](=O)[O-] (stereo not shown)", "tested at": "10 µM", "remaining activity [%]": 102}
